From ChEMBL document CHEMBL4699659, “Discovery of 4-amino-1H-pyrazolo[3,4-d]pyrimidin derivatives as novel discoidin domain receptor 1 (DDR1) inhibitors” (Bioorg Med Chem, 2021)

Assays:
HCT-116 [1] = test: Antiproliferative activity against human HCT-116 cells overexpressing DDR1 assessed as inhibition of cell proliferation at 10 uM measured after 72 hrs by MTT assay relative to control; type: functional
Method in brief: (§1)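 Adherent cells seeded at 3000–4000 per well, then given compound at 10 μM in 100 μL medium on day two. After 72 h, MTT added for a further 4–5 h and absorbance read at 570 nm. Percent growth inhibition taken from sample absorbance as a ratio to untreated control.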

HCT-116 [2] = test: Antiproliferative activity against human HCT-116 cells overexpressing DDR1 assessed as inhibition of cell proliferation measured after 72 hrs by MTT assay; type: functional, cell-based; conditions: HCT-116, 72 h
Method in brief: (§2)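 Adherent cells seeded at 3000–4000 per well and dosed the next day with a dilution series in 100 μL medium. Exposure 72 h, then MTT incubation 4–5 h and absorbance read at 570 nm. Inhibition expressed as sample/control absorbance ratio; IC50 determined only for compounds giving […] inhibition at 10 μM.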

MDA-MB-231 [3] = test: Antiproliferative activity against human MDA-MB-231 cells overexpressing DDR1 assessed as inhibition of cell proliferation at 10 uM measured after 72 hrs by MTT assay relative to control; type: functional; method in brief: as §1
MDA-MB-231 [4] = test: Antiproliferative activity against human MDA-MB-231 cells overexpressing DDR1 assessed as inhibition of cell proliferation measured after 72 hrs by MTT assay; type: functional, cell-based; conditions: MDA-MB-231, 72 h; method in brief: as §2
[5] = biological target: Epithelial discoidin domain-containing receptor 1 (Homo sapiens, UniProt Q08345); test: Inhibition of DDR1 (unknown origin) using fluorescein-poly GAT as substrate measured after 1 hr by LANCE ULTRA kinase assay
Epithelial discoidin domain-containing receptor 1, sequence (Q08345 whole entry, the tested form may be a part): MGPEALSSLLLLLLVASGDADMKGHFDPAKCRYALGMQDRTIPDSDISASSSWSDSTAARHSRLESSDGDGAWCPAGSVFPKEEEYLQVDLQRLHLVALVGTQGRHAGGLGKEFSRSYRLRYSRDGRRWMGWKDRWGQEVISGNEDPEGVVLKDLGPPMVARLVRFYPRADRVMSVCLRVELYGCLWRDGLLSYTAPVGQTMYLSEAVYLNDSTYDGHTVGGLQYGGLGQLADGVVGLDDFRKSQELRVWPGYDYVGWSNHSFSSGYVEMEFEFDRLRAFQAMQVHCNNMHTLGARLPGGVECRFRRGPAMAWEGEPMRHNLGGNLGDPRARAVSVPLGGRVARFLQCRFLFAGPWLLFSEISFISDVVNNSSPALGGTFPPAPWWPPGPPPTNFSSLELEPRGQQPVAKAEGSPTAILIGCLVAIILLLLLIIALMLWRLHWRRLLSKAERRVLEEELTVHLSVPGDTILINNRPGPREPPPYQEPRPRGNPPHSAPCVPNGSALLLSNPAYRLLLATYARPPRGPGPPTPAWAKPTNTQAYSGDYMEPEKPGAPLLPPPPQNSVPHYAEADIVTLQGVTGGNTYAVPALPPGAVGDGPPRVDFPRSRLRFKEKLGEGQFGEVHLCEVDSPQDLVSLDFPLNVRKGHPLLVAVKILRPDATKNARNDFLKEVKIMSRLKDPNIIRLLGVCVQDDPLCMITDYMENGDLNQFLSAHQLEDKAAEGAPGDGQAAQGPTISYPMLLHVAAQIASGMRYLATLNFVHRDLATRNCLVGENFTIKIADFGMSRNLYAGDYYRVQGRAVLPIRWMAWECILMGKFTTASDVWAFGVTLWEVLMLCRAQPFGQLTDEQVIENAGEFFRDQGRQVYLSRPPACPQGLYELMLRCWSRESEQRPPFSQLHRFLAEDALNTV

Row | SMILES | inhibition at 10 µM (HCT-116 [1]) | IC50 (HCT-116 [2]) | inhibition at 10 µM (MDA-MB-231 [3]) | IC50 (MDA-MB-231 [4]) | IC50 [5]
1 | Cc1cn(-c2cc(NC(=O)c3ccc(C)c(Nc4nccc(-c5cccnc5)n4)c3)cc(C(F)(F)F)c2)cn1 [NILOTINIB] | 88.1% | 5.75 µM | 93.6% | 7.31 µM | –
2 | Cc1ccc(NC(=O)c2ccc(CN3CCCC3)cc2)cc1Oc1ccc(-c2n[nH]c3ncnc(N)c23)cc1 | 100% | 3.04 µM | 98.8% | – | –
3 | Cc1ccc(NC(=O)c2ccc(CN3CCOCC3)cc2)cc1Oc1ccc(-c2n[nH]c3ncnc(N)c23)cc1 | 97.2% | 4.89 µM | 99% | 3.53 µM | –
4 | Cc1ccc(NC(=O)c2ccc(CN3CCN(C)CC3)c(F)c2)cc1Oc1ccc(-c2n[nH]c3ncnc(N)c23)cc1 | 73.2% | – | 92.1% | – | –
5 | Cc1ccc(NC(=O)c2ccc(CN3CCOCC3)c(Br)c2)cc1Oc1ccc(-c2n[nH]c3ncnc(N)c23)cc1 | 35% | > 10 µM | 81.3% | – | 2.47 µM
6 | Cc1ccc(NC(=O)c2ccc(CN3CCN(C)CC3)c(Cl)c2)cc1Oc1ccc(-c2n[nH]c3ncnc(N)c23)cc1 | 99.9% | 2.91 µM | 99.2% | 3.83 µM | –
7 | CCN1CCN(Cc2ccc(C(=O)Nc3ccc(C)c(Oc4ccc(-c5n[nH]c6ncnc(N)c56)cc4)c3)cc2)CC1 | 33.6% | > 10 µM | 88.7% | – | –
8 | CN1CCN(Cc2ccc(C(=O)Nc3cccc(Oc4ccc(-c5n[nH]c6ncnc(N)c56)cc4)c3)cc2C(F)(F)F)CC1 | 99.8% | 5.96 µM | 98.2% | 4.29 µM | 0.044 µM
9 | Cc1ccc(NC(=O)c2ccc(CN3CCOCC3)c(F)c2)cc1Oc1ccc(-c2n[nH]c3ncnc(N)c23)cc1 | 11.1% | > 10 µM | 93.1% | – | 24.4 µM
10 | Cc1ccc(NC(=O)c2ccc(CN3CCOCC3)c(C(F)(F)F)c2)cc1Oc1ccc(-c2n[nH]c3ncnc(N)c23)cc1 | 20.5% | > 10 µM | 71.3% | – | 0.416 µM
11 | Cc1ccc(NC(=O)c2ccc(CN3CCN(C)CC3)c(Br)c2)cc1Oc1ccc(-c2n[nH]c3ncnc(N)c23)cc1 | 99.5% | 6.56 µM | 100% | – | –
12 | Cc1ccc(NC(=O)c2ccc(CN3CCCCC3)cc2)cc1Oc1ccc(-c2n[nH]c3ncnc(N)c23)cc1 | 99.6% | 2 µM | 98.7% | 2.68 µM | –
13 | Cc1ccc(NC(=O)c2ccc(CN3CCN(C)CC3)c(I)c2)cc1Oc1ccc(-c2n[nH]c3ncnc(N)c23)cc1 | 99.7% | 4.51 µM | 98.9% | 3.21 µM | 0.131 µM
14 | Cc1ccc(NC(=O)c2ccc(CN3CCC(C)CC3)c(C(F)(F)F)c2)cc1Oc1ccc(-c2n[nH]c3ncnc(N)c23)cc1 | 73.7% | – | 42.1% | > 10 µM | 2.81 µM
15 | Cc1ccc(NC(=O)c2ccc(CN3CCN(C)CC3)c(C(F)(F)F)c2)cc1Oc1ccc(-c2n[nH]c3ncnc(N)c23)cc1 | 100% | 4 µM | 97.9% | 3.36 µM | 0.044 µM
16 | Cc1ccc(C(=O)Nc2ccc(CN3CCN(C)CC3)c(C(F)(F)F)c2)cc1C#Cc1cnc2ccnn2c1 | – | – | – | – | 0.005 µM
17 | Cc1ccc(NC(=O)c2ccc(CN3CCN(C)CC3)cc2)cc1Oc1ccc(-c2n[nH]c3ncnc(N)c23)cc1 | 26.7% | > 10 µM | 94.5% | – | 2.69 µM
18 | Cc1ccc(NC(=O)c2ccc(CN3CCC(C)CC3)cc2)cc1Oc1ccc(-c2n[nH]c3ncnc(N)c23)cc1 | 99.9% | 1.37 µM | 97.4% | 2.76 µM | –
19 | Cc1ccc(NC(=O)c2cccc(CN3CCN(C)CC3)c2)cc1Oc1ccc(-c2n[nH]c3ncnc(N)c23)cc1 | 99.8% | 4.47 µM | 99.3% | – | 1.21 µM
20 | Cc1ccc(NC(=O)c2ccc(CN3CCOCC3)c(Cl)c2)cc1Oc1ccc(-c2n[nH]c3ncnc(N)c23)cc1 | 58.3% | – | 96.5% | – | 2.17 µM
21 | Cc1ccc(NC(=O)c2ccc(CN3CCCCC3)c(C(F)(F)F)c2)cc1Oc1ccc(-c2n[nH]c3ncnc(N)c23)cc1 | 36.9% | > 10 µM | 29.6% | > 10 µM | 0.975 µM
22 | CCN1CCN(Cc2ccc(C(=O)Nc3ccc(C)c(Oc4ccc(-c5n[nH]c6ncnc(N)c56)cc4)c3)cc2C(F)(F)F)CC1 | 99.7% | 5.48 µM | 99.3% | 3.85 µM | 0.07 µM
23 | Cc1ccc(NC(=O)c2ccc(CN3CCCC3)c(C(F)(F)F)c2)cc1Oc1ccc(-c2n[nH]c3ncnc(N)c23)cc1 | 34.9% | > 10 µM | 98.5% | – | 1.19 µM
